# Experimental data taken from ChEMBL document CHEMBL1137729, “Synthesis, evaluation and 3D QSAR analysis of novel estradiol-RGD octapeptide conjugates with oral anti-osteoporosis activity” (Eur J Med Chem, 2009).
# Calls of active or inactive are those of the source. No cut-off for these calls is given here. Residues, ends and D or L forms follow the SMILES beside them. *: point of attachment. Succinyl(O17-estradiol) = C[C@]12CC[C@@H]3c4ccc(O)cc4CC[C@H]3[C@@H]1CC[C@@H]2OC(=O)CCC(=O)*
# Experiments:
# Mus musculus [1] = experiment: Antiosteoporosis activity in osteoporotic female mouse at 4 umol/kg, po; type: functional, organism-based
# [2] = Stability in presence of pepsin at 37 degC after 4 hrs; type: ADME; details: isolated protein
# Mus musculus [3] = species on record: Mus musculus; experiment: Inhibition of PAF-induced platelet aggregation in osteoporotic female mouse by ex vivo platelet aggregation assay; type: functional, organism-based
# Mus musculus [4] = species on record: Mus musculus; experiment: Inhibition of ADP-induced platelet aggregation in osteoporotic female mouse by ex vivo platelet aggregation assay; type: functional, organism-based
# [5] = Stability in presence of pepsin at 37 degC after 90 mins; type: ADME; details: isolated protein, 1.5 h
# Mus musculus [6] = experiment: Antiosteoporosis activity in ovariectomized ICR mouse assessed as mineral content in femur at 110.3 nmol/kg, po treated for 4 weeks measured after 1 day of last treatment; type: functional
# In short: (§1)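 Female mice, ovariectomized (sham: laparotomy only); from day 5 post-surgery dosed orally once daily with 110.3 nmol/kg in 0.2 ml 0.5% carboxymethylcellulose for 4 weeks (vehicle to OVX/sham). Left femur taken the day after the last dose, cleaned of muscle, length measured, defatted in chloroform–methanol (2:1, 2×3 h), dried 120 °C 6 h and weighed, ashed 800 °C 8 h and weighed. Mineral content = ash/dry weight; femur ash dissolved in 6 N HCl, diluted, calcium by o-methylphenolphthalein complexone. n = 12.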
# Mus musculus [7] = experiment: Toxicity in ovariectomized ICR mouse assessed as lung weight at 110.3 nmol/kg, po treated for 4 weeks measured after 1 day of last treatment; type: organism-based; details: in vivo, 24 h
# In short: (§2)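 OVX mice dosed orally once daily with 110.3 nmol/kg in 0.5% carboxymethylcellulose for 4 weeks. The day after the last dose, mice were anesthetized with pentobarbital (40.0 mg/kg ip) and killed; uteri, lungs, livers and spleens were removed and weighed directly and their morphology noted.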
# Mus musculus [8] = experiment: Toxicity in ovariectomized ICR mouse assessed as effect on tail bleeding time at 110.3 nmol/kg, po treated for 4 weeks measured after 30 mins of last treatment; type: organism-based; details: in vivo, 0.5 h
# In short: (§3)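 OVX mice received 110.3 nmol/kg orally in 0.5% carboxymethylcellulose daily for 4 weeks. At 30 and 90 min after the last dose, a 2 mm tail cut was made with the mouse in a tube holder; blood was blotted every 30 s until bleeding stopped, and the time was recorded as bleeding time.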
# Mus musculus [9] = experiment: Antiosteoporosis activity in ovariectomized ICR mouse assessed as weight of femur ash at 110.3 nmol/kg, po treated for 4 weeks measured after 1 day of last treatment; type: functional; in short: as §1
# Mus musculus [10] = experiment: Antiosteoporosis activity in osteoporotic female mouse at 0.11 umol/kg, po; type: functional, organism-based
# In short: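 Dose-finding pre-treatment: series of oral doses given to osteoporotic female mice; ex vivo anti-osteoporosis activity assessed to assign a general dose for all later experiments.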
# Mus musculus [11] = experiment: Antiosteoporosis activity in ovariectomized ICR mouse assessed as calcium content in femur at 110.3 nmol/kg, po treated for 4 weeks measured after 1 day of last treatment by o-methyl-phenolphthalein; type: functional; in short: as §1
# Mus musculus [12] = experiment: Toxicity in ovariectomized ICR mouse assessed as effect on tail bleeding time at 110.3 nmol/kg, po treated for 4 weeks measured after 90 mins of last treatment; type: organism-based; details: in vivo, 1.5 h; in short: as §3
# Mus musculus [13] = experiment: Antiosteoporosis activity in ovariectomized ICR mouse assessed as weight of dry femur at 110.3 nmol/kg, po treated for 4 weeks measured after 1 day of last treatment; type: functional
# In short: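 Left femur taken the day after the last dose, cleaned of muscle, length measured, defatted in chloroform–methanol (2:1, 2×3 h), dried 120 °C 6 h and weighed, ashed 800 °C 8 h and weighed. Mineral content = ash/dry weight; femur ash dissolved in 6 N HCl, diluted, calcium by o-methylphenolphthalein complexone. n = 12.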
# Mus musculus [14] = experiment: Toxicity in osteoporotic female mouse at 0.11 umol/kg, po; type: organism-based; details: in vivo
# Mus musculus [15] = experiment: Toxicity in ovariectomized ICR mouse assessed as kidney weight at 110.3 nmol/kg, po treated for 4 weeks measured after 1 day of last treatment; type: organism-based; details: in vivo, 24 h
# Mus musculus [16] = experiment: Toxicity in ovariectomized ICR mouse assessed as liver weight at 110.3 nmol/kg, po treated for 4 weeks measured after 1 day of last treatment; type: organism-based; details: in vivo, 24 h; in short: as §2
# Mus musculus [17] = experiment: Antiosteoporosis activity in ovariectomized ICR mouse assessed as phosphorous level in serum at 110.3 nmol/kg, po treated for 4 weeks measured after 1 day of last treatment by molybdenum blue method; type: functional
# In short: (§4)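 Ovariectomized female mice dosed orally with 110.3 nmol/kg in 0.5% carboxymethylcellulose once daily for 4 weeks, starting day 5 after surgery. Blood taken from the orbit the day after the last dose, stood 30 min, centrifuged 3000g for 20 min, serum stored at −20 °C. Calcium read by o-methylphenolphthalein complexone; phosphorus by molybdenum blue.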
# Mus musculus [18] = experiment: Toxicity in ovariectomized ICR mouse assessed as spleen weight at 110.3 nmol/kg, po treated for 4 weeks measured after 1 day of last treatment; type: organism-based; details: in vivo, 24 h; in short: as §2
# Mus musculus [19] = experiment: Antiosteoporosis activity in ovariectomized ICR mouse assessed as calcium level in serum at 110.3 nmol/kg, po treated for 4 weeks measured after 1 day of last treatment by o-methyl-phenolphthalein method; type: functional; in short: as §4
# Mus musculus [20] = experiment: Antiosteoporosis activity in ovariectomized ICR mouse assessed as length of femur at 110.3 nmol/kg, po treated for 4 weeks measured after 1 day of last treatment; type: functional; in short: as §1
# Mus musculus [21] = experiment: Antiosteoporosis activity in ovariectomized ICR mouse assessed as phosphorous content in femur at 110.3 nmol/kg, po treated for 4 weeks measured after 1 day of last treatment by molybdenum blue method; type: functional
# Mus musculus [22] = experiment: Toxicity in ovariectomized ICR mouse assessed as effect on uterine weight at 110.3 nmol/kg, po treated for 4 weeks measured after 1 day of last treatment; type: organism-based; details: in vivo, 24 h; in short: as §2
compound,measurement,setting,value
H-RGDFRGDF-OH,Activity,Mus musculus [1],inactive
same,Stability,[2],Stable
same,IC50,Mus musculus [3],0.26 µmol/kg
same,IC50,Mus musculus [4],0.31 µmol/kg
N=C(N)NCCC[C@H](N)C(=O)NCC(=O)N[C@@H](CC(=O)O)C(=O)N[C@@H](Cc1ccccc1)C(=O)O (H-RGDF-OH),Stability,[5],Unstable
C[C@]12CC[C@@H]3c4ccc(O)cc4CC[C@H]3[C@@H]1CC[C@@H]2OC(=O)CCC(=O)N[C@@H](CCCNC(=N)N)C(=O)NCC(=O)N[C@@H](CC(=O)O)C(=O)N[C@@H](Cc1ccccc1)C(=O)N[C@@H](CCCNC(=N)N)C(=O)NCC(=O)N[C@@H](CC(=O)O)C(=O)N[C@@H](Cc1ccccc1)C(=O)O ({Succinyl(O17-estradiol)}-RGDFRGDF-OH),Activity,Mus musculus [6],0.625%
same,Activity,Mus musculus [7],0.109 g
same,Time,Mus musculus [8],584 s
same,Activity,Mus musculus [9],36.87 mg
same,Activity,Mus musculus [10],Active
same,Activity,Mus musculus [11],64.36%
same,Time,Mus musculus [12],571 s
same,Activity,Mus musculus [13],56.6 mg
same,Activity,Mus musculus [14],Non-toxic
same,Activity,Mus musculus [15],0.16 g
same,Activity,Mus musculus [16],1.266 g
same,Activity,Mus musculus [17],3.01 mM
same,Activity,Mus musculus [18],0.135 g
same,Activity,Mus musculus [19],3.01 mM
same,Activity,Mus musculus [20],1.64 cm
same,Activity,Mus musculus [21],21.56%
same,Activity,Mus musculus [22],0.06 g
